pIC50: −log10 of the molar value. The source made the active and inactive calls. No cut-off for these calls is given here.
How the values were obtained:
LNCaP [1] = assay: Cytotoxicity against human LNCAP cells expressing mutant androgen receptor assessed as reduction in cell viability; type: cell-based
LNCaP [2] = assay: Effect on cell migration in serum-stimulated human LNCAP cells by transwell assay; type: ADME, cell-based
LNCaP [3] = assay: Inhibition of R1881-induced migration of human LNCAP cells at 10 uM by transwell assay; type: functional, cell-based
Outline: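 Quiescent LNCaP cells on collagen-coated transwell filters, 24 h after seeding, treated with 10 nM R1881 ± 10 μM compound. Migrated cells stained with Hoechst and counted by fluorescence microscopy; data given as relative increase in migrated cells.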

[4] = Cytotoxicity against african green monkey COS7 cells; type: cell-based; conditions: chlorocebus aethiops, cos-7
[5] = target: T1, Androgen receptor (Homo sapiens) (UniProt P10275); assay: Inhibition of androgen receptor in R1881-stimulated (R)-bicalutamide-resisitant human LNCAP cells assessed as reduction in PSA mRNA level at 20 uM after 24 hrs by RT-PCR analysis; type: cell-based
T1 sequence (whole entry): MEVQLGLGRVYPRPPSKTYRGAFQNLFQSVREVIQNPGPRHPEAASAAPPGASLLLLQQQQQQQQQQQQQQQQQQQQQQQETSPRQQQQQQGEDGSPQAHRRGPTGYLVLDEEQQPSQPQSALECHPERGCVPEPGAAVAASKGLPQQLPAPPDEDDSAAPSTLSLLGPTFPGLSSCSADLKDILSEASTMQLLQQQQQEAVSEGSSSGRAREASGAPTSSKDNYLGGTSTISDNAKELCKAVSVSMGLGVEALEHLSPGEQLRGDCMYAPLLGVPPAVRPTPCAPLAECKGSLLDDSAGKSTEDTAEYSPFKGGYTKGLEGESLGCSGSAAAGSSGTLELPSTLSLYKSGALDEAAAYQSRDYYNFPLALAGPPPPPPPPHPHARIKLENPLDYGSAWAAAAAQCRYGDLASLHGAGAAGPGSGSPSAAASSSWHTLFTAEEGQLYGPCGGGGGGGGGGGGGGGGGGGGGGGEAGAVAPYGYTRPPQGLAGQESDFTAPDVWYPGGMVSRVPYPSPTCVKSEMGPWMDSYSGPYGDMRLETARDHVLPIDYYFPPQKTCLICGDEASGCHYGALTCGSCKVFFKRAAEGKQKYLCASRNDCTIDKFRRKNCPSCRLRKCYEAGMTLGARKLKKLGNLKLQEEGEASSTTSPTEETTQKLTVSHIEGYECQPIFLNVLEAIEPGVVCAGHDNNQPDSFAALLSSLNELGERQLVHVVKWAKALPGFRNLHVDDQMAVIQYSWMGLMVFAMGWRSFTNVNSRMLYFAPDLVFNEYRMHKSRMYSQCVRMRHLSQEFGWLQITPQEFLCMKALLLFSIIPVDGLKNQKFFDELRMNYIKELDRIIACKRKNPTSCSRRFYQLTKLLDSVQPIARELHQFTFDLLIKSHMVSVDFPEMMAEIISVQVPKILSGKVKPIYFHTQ
Outline: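 LNCaP or LNCaP-Rbic cells (Rbic kept in 20 μM bicalutamide), 24 h after seeding, stimulated with 10 nM R1881 and treated 24 h with 10 or 20 μM compound. PSA mRNA measured by SYBR Green real-time RT-PCR in triplicate reactions, normalized to GAPDH and HPRT, expressed as fold over untreated. Two independent experiments.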

CWR22R = assay: Inhibition of cell survival in human CWR22Rv1 cells after 144 hrs by TUNEL assay; type: functional, cell-based; conditions: 22Rv1, 144 h
VCaP [6] = assay: Antitumor activity against human VCaP cells xenografted in CD-1 nu/nu mouse assessed as tumor regression at 10 mg/kg, po for 4 consecutive weeks starting on day 35 of tumor implantation measured after 60 days; type: functional, organism-based; set-up: dose 10 mg/kg
Outline: (§1)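 Male CD-1 nu/nu mice, 5–6 weeks old, injected s.c. in the flank with 10⁶ VCaP cells in 50% Matrigel/50% serum-free medium. When tumors reached 50–100 mg, mice were randomized, 5 per group. Daily oral gavage at 10 mg/kg for 4 weeks in 80% PEG-400/20% Tween-80; controls got vehicle. Tumor weight from caliper (a×b²/2) three times weekly; body weight monitored.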

LNCaP [7] = assay: Induction of apoptosis in human LNCAP cells expressing mutant androgen receptor at 20 uM after 144 hrs by TUNEL assay; type: cell-based
Outline: (§2)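 Cells treated 144 h starting 24 h after seeding. Fixed in 1% paraformaldehyde then 70% ethanol, labeled with TUNEL mix (TdT, FITC-dUTP) for 60 min at 37 °C, counterstained with propidium iodide/RNase, and analyzed by flow cytometry for % apoptotic cells. For LNCaP and LNCaP-AR, compounds at 20 μM, three independent experiments.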

VCaP [8] = assay: Antitumor activity against human VCaP cells xenografted in CD-1 nu/nu mouse assessed as tumor regression at 10 mg/kg, po for 4 consecutive weeks starting on day 35 of tumor implantation measured after 100 days; type: functional, organism-based; set-up: dose 10 mg/kg; outline: as §1
[9] = target: T1, Androgen receptor (Homo sapiens); assay: Inhibition of androgen receptor in R1881-stimulated human LNCAP cells assessed as reduction in PSA mRNA level at 0.5 to 20 uM after 24 hrs by RT-PCR analysis; type: cell-based
[10] = target: T1, Androgen receptor (Homo sapiens); assay: Displacement of [3H]R1881 from androgen receptor in human LNCAP cells at 2 uM after 24 hrs by liquid scintillation counting; type: cell-based
[11] = Inhibition of cell survival in human VCaP cells after 144 hrs by TUNEL assay; type: cell-based; outline: as §2
[12] = target: T1, Androgen receptor (Homo sapiens); assay: Displacement of [3H]R1881 from androgen receptor in human LNCAP cells at 1 uM after 24 hrs by liquid scintillation counting; type: cell-based
LNCaP-AR = assay: Induction of apoptosis in human LNCaP-AR cells expressing wild-type androgen receptor at 20 uM after 144 hrs by TUNEL assay; type: functional; outline: as §2
[13] = Growth inhibition of human VCaP cells after 144 hrs by SRB assay; type: functional
Outline: (§3)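 Cells exposed for 144 h starting 24 h after seeding, 5000 cells/well. SRB assay with OD read at 490 nm. Growth inhibition calculated as (ODtreated−ODzero)/(ODcontrol−ODzero)×100; OD below ODzero counted as cell killing. Octuplicate wells, three independent experiments; IG50 and LC50 taken from this calculation.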

DU-145 = assay: Cytotoxicity against human DU145 cells after 144 hrs by SRB assay; type: cell-based; conditions: du-145, 144 h; outline: as §3
[14] = Growth inhibition of human LNCaP-AR cells expressing wild-type androgen receptor after 144 hrs by SRB assay; type: functional; outline: as §3
LNCaP [15] = assay: Inhibition of R1881-induced DNA synthesis in human LNCAP cells at 10 to 20 uM after 18 hrs by BrdU incorporation assay; type: functional, cell-based
Outline: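 Quiescent LNCaP cells on coverslips treated 18 h with 10 nM R1881 ± compound (10 or 20 μM), then pulsed with 100 μM BrdU. Incorporation scored by anti-BrdU immunofluorescence as % of total nuclei.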

[16] = target: T1, Androgen receptor (Homo sapiens); assay: Effect on nuclear import of wild-type human androgen receptor expressed in COS7 cells at 10 uM after 1 hr by immunofluorescence analysis; type: cell-based; conditions: COS-7
Outline: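 Cos-7 cells on coverslips made quiescent, transfected with 1 μg pSG5-hAR, then stimulated with 10 nM R1881 for 60 min ± compounds. AR detected by immunofluorescence with anti-C19 antibody and Texas red secondary; nuclei stained with Hoechst.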

LNCaP [17] = assay: Growth inhibition of human LNCAP cells expressing mutant androgen receptor after 144 hrs by SRB assay; type: cell-based; conditions: Homo sapiens, LNCaP, read-out: GI50; outline: as §3
LNCaP [18] = assay: Growth inhibition of (R)-bicalutamide-resisitant human LNCAP cells after 144 hrs by SRB assay; type: functional; outline: as §3
[19] = Cytotoxicity against human PC3 cells after 144 hrs by SRB assay; type: cell-based; conditions: pc-3, 144 h; outline: as §3
Mus musculus = assay: Toxicity in human VCaP cells xenografted CD-1 nu/nu mouse assessed as body weight loss at 10 mg/kg, po for 4 consecutive weeks starting on day 35 of tumor implantation measured up to 100 days; type: organism-based; set-up: dose 10 mg/kg, route oral; conditions: in vivo, 2400 h; outline: as §1
[20] = Inhibition of R1881-induced DNA synthesis in Androgen receptor-negative human DU145 cells at 10 to 20 uM after 18 hrs by BrdU incorporation assay; type: cell-based; conditions: du-145, 18 h
[21] = target: T1, Androgen receptor (Homo sapiens); assay: Inhibition of androgen receptor in human LNCAP cells assessed as reduction in PSA mRNA level at 0.5 to 20 uM after 24 hrs by RT-PCR analysis; type: cell-based
LNCaP [22] = assay: Inhibition of R1881-induced migration of human LNCAP cells at 10 uM after 24 hrs by wound-healing assay; type: functional, cell-based
Outline: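 Confluent quiescent LNCaP monolayers scratched, washed, and given 10 nM R1881 ± 10 μM compound for 24 h. Wound closure assessed from phase-contrast images; four experiments.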

LNCaP [23] = assay: Inhibition of cell survival in (R)-bicalutamide-resisitant human LNCAP cells after 144 hrs by TUNEL assay; type: cell-based; outline: as §2

N#Cc1ccc(C[C@](O)(CS(=O)(=O)c2ccc(F)cc2)C(=O)Nc2ccc(C#N)c(C(F)(F)F)c2)cc1
Activity (LNCaP [1]): Non-toxic
Activity (LNCaP [2]): Non-toxic
inhibition (LNCaP [3]): Active
Activity [4]: Non-toxic
inhibition [5]: Active
pIC50 (CWR22R): 5.30
Activity (VCaP [6]): Active
Activity (LNCaP [7]): Non-toxic
Activity (VCaP [8]): Active
inhibition [9]: inactive
inhibition [10]: 65%
Activity [11]: Non-toxic
inhibition [12]: 60%
Activity (LNCaP-AR): inactive
GI50 [13]: 1.42 µM
Activity (DU-145): Non-toxic
GI50 [14]: 4.9 µM
inhibition (LNCaP [15]): Active
Activity [16]: inactive
GI50 (LNCaP [17]): 1.6 µM
GI50 (LNCaP [18]): 6.43 µM
Activity [19]: Non-toxic
Activity (Mus musculus): Non-toxic
Activity [20]: Non-toxic
inhibition [21]: Active
inhibition (LNCaP [22]): Active
Activity (LNCaP [23]): Non-toxic
